Source: ChEMBL document CHEMBL3758071, “Phomanolides A and B from the Fungus Phoma sp.: Meroterpenoids Derived from a Putative Tropolonic Sesquiterpene via Hetero-Diels-Alder Reactions” (J Nat Prod, 2015)
The source made the active and inactive calls. The calls are words filed in the database; no cut-off is given here.

What was measured:
Assay type in all cases: functional, cell-based
[1] = Antiproliferative activity against human HCT116 cells after 48 hrs by MTT assay; settings: HCT-116, 48 h
How it was run: (§1)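 A549, T24 and HCT116 cells were grown in McCoy's 5A with 10% FBS at 37 °C and 5% CO2. Cells were seeded at 10^4 per well and attached overnight. They were exposed for 4 h to serial dilutions (DMSO stock 10 mg/mL; vehicle 0.2% DMSO), then grown 48 h in fresh DMEM. MTT (0.5 mg/mL) was added for 3 h, formazan dissolved in DMSO, and A540 read. IC50 reported.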

HeLa [2] = assay: Antiproliferative activity against human HeLa cells after 48 hrs by MTT assay
How it was run: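 HeLa cells were grown in RPMI 1640 with 10% FBS at 37 °C and 5% CO2 and seeded at 10^4 per well overnight. Serial dilutions (DMSO stock 10 mg/mL; vehicle 0.2% DMSO) were applied for 4 h at 37 °C, then the medium was replaced with fresh DMEM for 48 h. MTT (0.5 mg/mL) was added for 3 h in the dark, formazan dissolved in DMSO, and absorbance read at 540 nm. IC50 reported.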

SH-SY5Y [3] = assay: Antiproliferative activity against human SH-SY5Y cells after 48 hrs by MTT assay
How it was run: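 SH-SY5Y cells were grown in DMEM with 10% FBS at 37 °C and 5% CO2, seeded at 10^4 cells/well and left to attach overnight. Cells were exposed to serial dilutions from a 10 mg/mL DMSO stock (vehicle 0.2% DMSO) for 4 h at 37 °C, then grown 48 h in fresh DMEM. MTT (0.5 mg/mL) was added for 3 h in the dark, formazan dissolved in DMSO, and absorbance read at 540 nm.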

A549 [4] = assay: Antiproliferative activity against human A549 cells after 48 hrs by MTT assay; settings: A549, 48 h; how it was run: as §1
[5] = Antiproliferative activity against human T24 cells after 48 hrs by MTT assay; settings: T-24, 48 h; how it was run: as §1
[6] = Antiproliferative activity against human H4 cells after 48 hrs by MTT assay; settings: H4, 48 h
How it was run: (§2)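 H4 and U251 glioma cells were maintained in MEM-EBSS with 10% FBS at 37 °C and 5% CO2. Cells were plated at 10^4 per well and attached overnight. They were treated 4 h with serially diluted compound (DMSO stock 10 mg/mL; vehicle 0.2% DMSO), then given fresh DMEM for 48 h. MTT (0.5 mg/mL) was added for 3 h, DMSO used to solubilise, and A540 read. IC50 reported.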

U-251 [7] = assay: Antiproliferative activity against human U251 cells after 48 hrs by MTT assay; settings: U-251, 48 h; how it was run: as §2
SH-SY5Y [8] = assay: Antiproliferative activity against human SH-SY5Y cells at 20 ug/ml after 48 hrs by MTT assay
H4 = assay: Antiproliferative activity against human H4 cells at 20 ug/ml after 48 hrs by MTT assay
HCT-116 = assay: Antiproliferative activity against human HCT116 cells at 20 ug/ml after 48 hrs by MTT assay
U-251 [9] = assay: Antiproliferative activity against human U251 cells at 20 ug/ml after 48 hrs by MTT assay
A549 [10] = assay: Antiproliferative activity against human A549 cells at 20 ug/ml after 48 hrs by MTT assay
HeLa [11] = assay: Antiproliferative activity against human HeLa cells at 20 ug/ml after 48 hrs by MTT assay
T-24 = assay: Antiproliferative activity against human T24 cells at 20 ug/ml after 48 hrs by MTT assay

| IC50 (SH-SY5Y [3]) [µM] | Structure (SMILES) | IC50 [1] [µM] | IC50 (HeLa [2]) [µM] | IC50 (A549 [4]) [µM] | IC50 [5] [µM] | IC50 [6] [µM] | IC50 (U-251 [7]) [µM] | Activity (SH-SY5Y [8]) | Activity (H4) | Activity (HCT-116) | Activity (U-251 [9]) | Activity (A549 [10]) | Activity (HeLa [11]) | Activity (T-24) |
| --- | --- | --- | --- | --- | --- | --- | --- | --- | --- | --- | --- | --- | --- | --- |
| 81.1 | CC1=CC(=O)O[C@@]12C[C@H]1C[C@H](O)[C@@]3(C)Oc4cc(O)cc(C)c4C[C@H]3CC(C)(C)/C=C/C[C@]1(C)O/C2=C\C(=O)O | – | 14.3 | – | – | – | – | – | – | – | – | – | – | – |
| – | C/C1=C/CC(C)(C)/C=C/C[C@]2(C)OC3=CC(=O)O[C@]4(C)CC(=O)O[C@]34C[C@H]2C[C@@H]1O | – | – | – | – | – | – | inactive | inactive | inactive | inactive | inactive | inactive | inactive |
| – | C/C1=C/CC(C)(C)[C@@H]2O[C@H]2C[C@@]2(C)O[C@@H]2C[C@@H]1O | – | – | – | – | – | – | inactive | inactive | inactive | inactive | inactive | inactive | inactive |
| > 100 | Cn1nnc2c(C(N)=O)ncn2c1=O [TEMOZOLOMIDE] | – | – | – | – | > 100 | > 100 | – | – | – | – | – | – | – |

| Structure (SMILES) | IC50 (SH-SY5Y [3]) [µM] | IC50 [1] [µM] | IC50 (HeLa [2]) [µM] | IC50 (A549 [4]) [µM] | IC50 [5] [µM] | IC50 [6] [µM] | IC50 (U-251 [7]) [µM] | Activity (SH-SY5Y [8]) | Activity (H4) | Activity (HCT-116) | Activity (U-251 [9]) | Activity (A549 [10]) | Activity (HeLa [11]) | Activity (T-24) |
| --- | --- | --- | --- | --- | --- | --- | --- | --- | --- | --- | --- | --- | --- | --- |
| Cc1cc(=O)c(O)cc2c1C[C@H]1CC(C)(C)/C=C/C[C@]3(C)Oc4cc(O)c(=O)cc(C)c4C[C@H]3C[C@H](O)[C@@]1(C)O2 | 0.08 | 0.0312 | 0.0082 | 0.0306 | 0.0125 | 0.13 | 0.1 | – | – | – | – | – | – | – |
